Experimental data published in PubChem BioAssay AID449763 (Sanford-Burnham Center for Chemical Genomics, 2010).
Hit rate of the full screen: of about 330,000 compounds, about 1,100 (0.33%) were called active.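 How the source made its calls: active means at 10 µM dose, activation of 40% or more, normalized to positive control; inactive means the rest.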 The entries come from a sample that favours actives as a whole.

assay: PERK-eIF2a-CHOP pathway stimulators – cell-based, CHO-CHOP luciferase reporter, luminescence, uHTS, primary screen (AID 449763); conditions: UPR activation, at 10 µM, active compounds read high, percent of tunicamycin response over DMSO baseline;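 further: 100% = tunicamycin at 10 µg/mL and 0% = DMSO alone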
Summary of the method: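 Material: CHO-CHOP cells, stable luciferase reporter of PERK-eIF2a-CHOP signalling; quantity: 500 reporter cells seeded per well; buffer or medium: F12 medium containing 10% fetal bovine serum; compound: one dose, 10 µM in 0.5% DMSO; incubation: 6 h compound treatment, 37 °C; measured by: Steady-Glo luciferase luminescence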

activation, active:
COC(=O)c1ccc(C(=O)Nc2cc(Cl)ccc2Cl)cc1NC(=O)c1ccccc1C 49.7%
CC1=CC(C)(C)Nc2ccc(OC(=O)CN3C(=O)C4CCCCC4C3=O)cc21 (stereo not given) 67.7%
CCOC(=O)c1sc(NC(=O)CCN2CCOCC2)c(C(=O)OCC)c1C 43.2%
CCCCCC(=O)Nc1ccc(C(=O)N/N=C/c2ccc([N+](=O)[O-])cc2)cc1 90.2%
Fc1ccccc1/C=C1\CCCC2=C1Nc1ncnn1C2c1ccccc1F (stereo not given) 90.9%
Oc1c(CN2CCN(c3ccc(F)cc3)CC2)cc(Cl)c2cccnc12 415%
Oc1cc2c(cc1O)CN(C(=S)NCCc1ccc(Cl)cc1)CCC2 58.3%
COCCNc1nc(-n2nc(C)cc2C)nc2sc3c(c12)CCCC3 45.9%
CC1(C)CCSC(/C=C/c2ccccc2)=N1 57.7%
S=C1SCN(CCN2CCOCC2)CN1Cc1ccccc1 129%
Cc1ccc(-c2nnc(-c3ccc(NC(=O)c4cccs4)cc3)o2)cc1 325%

activation, inactive:
Cc1cccc(C)c1NC(=O)CN(C)C(=O)CCC(=O)c1ccccc1 0.683%
CCCCn1nc(C(=O)N2CCc3ccccc32)c2ccccc2c1=O -1.34%
CC[C@H](C)C(=O)N[C@H]1CCCN1C(=O)/C=C/c1ccccc1 -0.778%
Cc1ccc2oc(=O)c3cnn(CC(=O)N(Cc4ccco4)C4CCCCC4)c3c2c1 0.347%
Cc1ccc(S(=O)(=O)CCC(=O)OCc2ccccc2)cc1 0.112%
COc1ccccc1/C=N/N1CCN(Cc2ccccc2Cl)CC1 -0.532%
Cc1ccc(NC(=O)CCOc2ccccc2)cc1S(=O)(=O)Nc1ccccc1Cl 2.43%
COc1ccc(C(=O)CSc2nnnn2C)c(OC)c1 0.876%
Cc1nc2sc3c(c2c(=O)n1NC(=O)CCl)CCCC3 1.06%
CCc1ccc(N(C(=O)c2csnn2)C(C(=O)NC2CCCCC2)c2ccncc2)cc1 (stereo not given) -1.98%
CCCN(CCC)C(=S)Nc1cc(C(=O)OC)ccc1C(=O)OC 2.25%
CC1CCCC(NC(=O)c2cccc(N3CCCC3=O)c2)C1C (stereo not given) 3.2%
CC(=O)NNC1=Nc2ccccc2N(C)C(C)C1 (stereo not given) 1.41%
Cc1ccsc1C(=O)OCC(=O)c1cc(C)n(CC2CCCO2)c1C (stereo not given) -8.43%
O=C1C=C(c2cccc(Cl)c2)C[C@@H](c2ccc(F)cc2)C1 -0.428%
Cc1ccc(CS(=O)(=O)c2ncc(Cl)c(C(=O)Nc3nnc(C)s3)n2)cc1 26.4%
Cc1cccnc1NC(=O)Cn1c(=O)oc2ccccc21 -1.26%
CC(C)CC(=O)N1CCC(O)(CS(=O)(=O)Cc2ccccc2)CC1 -0.00639%
C=C(C)CNC(=S)Nc1ccc(S(=O)(=O)Nc2cnc3ccccc3n2)cc1 -2.1%
N#Cc1ccsc1NC(=O)CN1CCN(S(=O)(=O)c2cc(Cl)ccc2Cl)CC1 -1.62%
O=C(CSc1nc(=O)n2ccccc2n1)Nc1ccc2c(c1)OCCO2 0.903%
COc1ccc(OC)c(S(=O)(=O)n2c([N+](=O)[O-])cnc2C)c1 -0.979%
O=C(N/N=C/c1ccc(Cl)cc1)c1nc2ccc([N+](=O)[O-])cc2c(=O)[nH]1 0.124%
O=C(O)c1cccc(NC(=O)c2cc(-c3cccc(Cl)c3)nc3ccccc23)c1 2.21%
CC1=C(C(N)=O)C(c2ccc(Br)cc2)n2ncnc2N1 (stereo not given) -1.48%
CCn1c(SCC(=O)Nc2cc(C)ccc2C)nnc1-c1cnccn1 -1.53%
CCOc1ccc(C(C)C)cc1S(=O)(=O)n1nc(C)cc1C -3.09%
C[C@H](C(=O)CC(=O)OC(C)(C)C)[C@H](O)c1ccc(C(F)(F)F)cc1 1.59%
Cc1ccc(C)c(S(=O)(=O)N2CCN(c3ncnc4sccc34)CC2)c1 5.68%
COc1ccccc1C(=O)NCc1nnc(SC(C)C(=O)Nc2nccs2)n1C (stereo not given) -1.66%
O=C(NCC12CC3CC(C1)CC(CNC(=O)N1CCCC1)(C3)C2)N1CCCC1 -2.08%
Cc1ccc(Nc2nc(N)nc(CSc3nnc(C)s3)n2)cc1 4.12%
O=C(/C=C/c1cccs1)c1cc(Cl)ccc1OC(=O)N1CCOCC1 2.72%
NS(=O)(=O)c1ccc(CCNS(=O)(=O)c2cccc3cccnc23)cc1 0.112%
CCN(C(=O)CSc1ncnc2sccc12)c1c(N)n(Cc2ccccc2)c(=O)[nH]c1=O -3.54%
CNC(=O)c1sc(NCc2ccccc2OC)nc1C -3.17%
COc1ccc(CCNC(=S)N2CCN(S(=O)(=O)c3ccc(Cl)cc3)CC2)cc1 1.93%
O=C(CC(NCCN1CCOCC1)C(=O)O)Nc1cccc(Cl)c1 (stereo not given) -1.8%
O=S(=O)(NCC1CCCO1)c1cnc(Cl)c(Cl)c1 (stereo not given) 4.71%
O=C(CSc1ccccc1)Nc1ccc(C(=O)Nc2cccc(O)c2)cc1 2.1%
O=C(CN1CCN(S(=O)(=O)c2cccc(Cl)c2)CC1)N1CCCCC1 -0.576%
COc1cc(NC(=O)c2[nH]cnc2C(N)=O)cc(C(=O)Nc2cccc(C(F)(F)F)c2)c1 12.8%
CCOc1cc(/C=N/NC(=O)c2ccc(CSc3nncn3C)cc2)ccc1OCC(=O)N1CCOCC1 0.857%
CC(C)NC(=S)N1CCN(S(C)(=O)=O)CC1 0.831%
Cc1nn(CC(=O)NCC2CCCO2)c(=O)c2cc3ccccc3n12 (stereo not given) -0.347%
Cc1ccc(C2NC(=S)NC3=C2N2CCC3CC2)cc1 (stereo not given) -2.03%
COc1ccc(NC(=O)C2=C(C)NC(=O)NC2c2ccccc2[N+](=O)[O-])cc1 (stereo not given) -2.61%
O=C(CCC(=O)n1ncc2ccccc21)NCc1ccccc1Cl -0.158%
COC(=O)c1cc(CNC(=O)CC(C)c2ccccc2)ccc1OC (stereo not given) 2.14%
